Experimental findings from ChEMBL document CHEMBL4049439, “Synthesis and Characterization of Tetrahydropyran-Based Bacterial Topoisomerase Inhibitors with Antibacterial Activity against Gram-Negative Bacteria” (J Med Chem, 2017) are described below.

Series [1] in a line: Inhibition of wild-type Acinetobacter baumannii DNA topoisomerase-4 mediated supercoiled pBR322 DNA relaxation by ethidium bromide based agarose gel electrophoresis.
For series [2], the system named is Acinetobacter baumannii. As to the kind of experiment: Antibacterial activity against fluoroquinolone-resistant Acinetobacter baumannii T6474 by CLSI broth microdilution method. It is filed as functional. On the technique in general: Broth dilution looks for growth in wells or tubes with falling amounts of substance.
The nature of series [3]: Inhibition of wild-type Acinetobacter baumannii DNA gyrase supercoiling activity using relaxed pBR322 DNA as substrate by ethidium bromide based agarose gel electrophoresis.
A short description of series [4]: Inhibition of wild-type Pseudomonas aeruginosa DNA gyrase supercoiling activity using relaxed pBR322 DNA as substrate by ethidium bromide based agarose gel electrophoresis.
Series [5] is described as follows: Inhibition of wild-type Pseudomonas aeruginosa DNA topoisomerase-4 mediated supercoiled pBR322 DNA relaxation by ethidium bromide based agarose gel electrophoresis.
Series [6] can be described thus: Lipophilicity, log D of the compound at pH 7.4. It is filed as physicochemical. Conditions: buffer.
Series [7] relates to Escherichia coli. As to the kind of experiment: Antibacterial activity against wild-type Escherichia coli MG1655 by CLSI broth microdilution method. It is filed as functional. Conditions: K-12 substr. MG1655. An outline of the steps:
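MIC (μg/mL) determined on wild-type E. coli MG1655, the parent of isogenic strains with truncated LPS or deleted TolC or AcrAB efflux.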

Series [8] relates to Escherichia coli. In words: Antibacterial activity against Escherichia coli MG1655 harboring rfac deletion mutant by CLSI broth microdilution method. The format is functional. Conditions: K-12 substr. MG1655. An outline of the steps:
(§1)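 MIC (μg/mL) measured against engineered derivatives of E. coli MG1655. ΔrfaC has truncated LPS (raised permeability). ΔtolC lacks the outer-membrane TolC efflux component. ΔacrAB lacks the AcrAB efflux system of the cytoplasmic membrane.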

Series [9] concerns Escherichia coli. In words: Ratio of MIC for wild-type Escherichia coli MG1655 to MIC for Escherichia coli MG1655 harboring rfac deletion mutant. The format is functional, K-12 substr. MG1655. An outline of the steps:
(§2)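 Fold change in MIC for each MG1655 derivative (ΔacrAB, ΔrfaC, ΔtolC) relative to the MIC measured on wild-type E. coli MG1655, with both MICs in μg/mL.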

Series [10] has as its system Escherichia coli. In words: Antibacterial activity against Escherichia coli MG1655 harboring tolC deletion mutant by CLSI broth microdilution method. The format is functional. As to conditions: K-12 substr. MG1655. The method, boiled down:
as §1

In series [11] the test system is Escherichia coli. As to the kind of experiment: Ratio of MIC for wild-type Escherichia coli MG1655 to MIC for Escherichia coli MG1655 harboring tolC deletion mutant. It is filed as functional, K-12 substr. MG1655. An outline of the steps: as §2
Series [12] concerns Escherichia coli. In words: Antibacterial activity against Escherichia coli MG1655 harboring AcrAB deletion mutant by CLSI broth microdilution method. It is filed as functional. As to conditions: K-12 substr. MG1655. An outline of the steps: as §1
The test system of series [13] is Escherichia coli. In words: Ratio of MIC for wild-type Escherichia coli MG1655 to MIC for Escherichia coli MG1655 harboring AcrAB deletion mutant. It is filed as functional, K-12 substr. MG1655. The method, boiled down:
as §2

The subject of series [14] is Rattus norvegicus. As to the kind of experiment: Dose normalized AUC in Wistar rat at 1 mg/kg, iv by LC-MS/MS analysis. It is filed as ADME, organism-based. As to conditions: in vivo.
Series [15] in a line: Fraction unbound in Wistar rat plasma at 1 mg/kg, iv by rapid equilibrium dialysis. It is filed as ADME, organism-based. The method, boiled down: (§3)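 Rats dosed iv at 10 mg/kg or 1 mg/kg. Dose-normalized AUC (μg·h/(mL·dose)) and its unbound counterpart derived via fraction unbound. Clearance, unbound clearance, Vdss and half-life also derived.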
Series [16] concerns Rattus norvegicus. As to the kind of experiment: Dose normalized unbound AUC in Wistar rat at 1 mg/kg, iv by LC-MS/MS analysis. It is filed as ADME, organism-based. Conditions: in vivo. The method, boiled down:
as §3

A short description of series [17]: Clearance in Wistar rat at 1 mg/kg, iv by LC-MS/MS analysis. It is filed as ADME, organism-based. Conditions: in vivo. The method, boiled down:
as §3

The subject of series [18] is Rattus norvegicus. As to the kind of experiment: Unbound clearance in Wistar rat at 1 mg/kg, iv by LC-MS/MS analysis. Conditions: in vivo. The format is ADME, organism-based. An outline of the steps:
as §3

The nature of series [19]: Volume of distribution at steady state in Wistar rat at 1 mg/kg, iv by LC-MS/MS analysis. As to conditions: in vivo, read-out: Vdss. The format is ADME, organism-based. An outline of the steps:
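Rats received a single intravenous dose of 10 or 1 mg/kg depending on the compound. Clearance, unbound clearance, Vdss, terminal half-life and dose-normalized AUC were derived from plasma exposure, with unbound fraction (fu) reported for this species.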

Series [20] can be described thus: Terminal half-life in Wistar rat at 1 mg/kg, iv by LC-MS/MS analysis. It is filed as ADME, organism-based. Conditions: in vivo, read-out: beta t1/2 (converted). An outline of the steps: as §3
A short description of series [21]: Inhibition of wild-type Escherichia coli DNA topoisomerase-4 mediated supercoiled pBR322 DNA relaxation by ethidium bromide based agarose gel electrophoresis.
Series [22] concerns Staphylococcus aureus. In words: Antibacterial activity against Staphylococcus aureus ATCC 29213 by CLSI broth microdilution method. The format is functional.
Series [23] has as its system Escherichia coli. As to the kind of experiment: Antibacterial activity against wild-type Escherichia coli ATCC 25922 by CLSI broth microdilution method. The format is functional.
Series [24] relates to Pseudomonas aeruginosa. In words: Antibacterial activity against Pseudomonas aeruginosa ATCC 27853 by CLSI broth microdilution method. It is filed as functional.
Series [25] can be described thus: Inhibition of wild-type Escherichia coli DNA gyrase supercoiling activity using relaxed pBR322 DNA as substrate by ethidium bromide based agarose gel electrophoresis.
The subject of series [26] is Mus musculus. In words: Dose normalized AUC in NMRI mouse at 10 mg/kg, iv by LC-MS/MS analysis. The format is ADME, organism-based. As to conditions: in vivo.
Series [27] in a line: Fraction unbound in NMRI mouse at 10 mg/kg, iv by rapid equilibrium dialysis. The format is ADME, organism-based. Conditions: plasma. The method, boiled down: (§4)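 Mice dosed iv at 10 mg/kg or sc at 120 mg/kg. AUC normalized to dose (μg·h/(mL·dose)). Unbound AUC derived using fraction unbound. Clearance, Vdss and terminal half-life also derived.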
For orientation: In equilibrium dialysis free small molecules cross a membrane that holds back macromolecules.

The subject of series [28] is Mus musculus. As to the kind of experiment: Dose normalized unbound AUC in NMRI mouse at 10 mg/kg, iv by LC-MS/MS analysis. It is filed as ADME, organism-based. As to conditions: in vivo. The method, boiled down: as §4
Series [29] is described as follows: Volume of distribution at steady state in NMRI mouse at 10 mg/kg, iv by LC-MS/MS analysis. As to conditions: in vivo, read-out: Vdss. It is filed as ADME, organism-based. The method, boiled down:
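Mice received a single dose of 10 mg/kg intravenously, or 120 mg/kg subcutaneously for one compound. Clearance, Vdss, half-life, unbound fraction and dose-normalized AUC were derived from plasma exposure.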

Series [30] in a line: Terminal half-life in NMRI mouse at 10 mg/kg, iv by LC-MS/MS analysis. The format is ADME, organism-based. As to conditions: in vivo, read-out: beta t1/2 (converted). The method, boiled down:
as §4

Series [31] has as its system Staphylococcus aureus. As to the kind of experiment: Antibacterial activity against methicillin-sensitive Staphylococcus aureus A-1178 by CLSI broth microdilution method. It is filed as functional.
Series [32] deals with Staphylococcus aureus. In words: Antibacterial activity against methicillin-sensitive Staphylococcus aureus A-1178 infected in cyclophosphamide-induced neutropenic NMRI mouse model assessed as log reduction in colony forming units in thighs at 40 mg/kg, sc treated 2 hrs post infection measured 22 hrs post dose. It is filed as functional. The method, boiled down:
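Neutropenic mouse thigh model infected with a methicillin-sensitive S. aureus strain, subcutaneous dosing. Thigh CFU measured 24 h post-infection (22 h post-treatment). Net log reduction given against CFU at treatment start.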

Series [33] concerns Staphylococcus aureus. In words: Antibacterial activity against methicillin/quinolone-resistant Staphylococcus aureus A-1171 by CLSI broth microdilution method. It is filed as functional.
In series [34] the test system is Staphylococcus aureus. As to the kind of experiment: Antibacterial activity against methicillin/quinolone-resistant Staphylococcus aureus A-1171 infected in cyclophosphamide-induced neutropenic NMRI mouse model assessed as log reduction in colony forming units in thighs at 40 mg/kg, sc treated 2 hrs post infection measured 22 hrs post dose. The format is functional. The method, boiled down:
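Neutropenic murine thigh infection with MRSA. A single subcutaneous dose of 40 mg/kg was given. Thigh CFU were counted 24 h postinfection (22 h post-treatment). The net change in bacterial load is given in log units relative to CFU at the start of treatment.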

For series [35], the system named is Klebsiella pneumoniae. In words: Antibacterial activity against Klebsiella pneumoniae ATCC 43816 by CLSI broth microdilution method. The format is functional.
For series [36], the system named is Klebsiella pneumoniae. In words: Antibacterial activity against Klebsiella pneumoniae ATCC 43816 infected in cyclophosphamide-induced neutropenic NMRI mouse model assessed as reduction in colony forming units in thighs at 30 mg/kg, sc treated 2 hrs post infection measured 5.5 hrs post dose. The format is functional, organism-based. An outline of the steps:
(§5)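 Neutropenic murine thigh infection with a K. pneumoniae strain, single subcutaneous dose. Thigh CFU read 7.5 h post-infection (5.5 h after treatment, covering the dosing interval). Net log change computed against CFU at start of treatment.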

Series [37] has as its system Klebsiella pneumoniae. In words: Antibacterial activity against Klebsiella pneumoniae ATCC 43816 infected in cyclophosphamide-induced neutropenic NMRI mouse model assessed as log reduction in colony forming units in thighs at 90 mg/kg, sc treated 2 hrs post infection measured 5.5 hrs post dose. It is filed as functional. The method, boiled down: as §5

Values after ≈ are worked out from the molar mass of the structure shown. Active and inactive are the calls of the source. No cut-off for these calls is given here.

One may read the IC50 as the point on the concentration scale where inhibition reaches its midpoint. Usually MIC stands for the least concentration at which growth counts as inhibited. By logD is commonly meant lipophilicity at a set pH, counting ionised and neutral species. The low end stands for a more hydrophilic compound, the high end for a more lipophilic compound. What is called fraction unbound is the share of the substance not bound to proteins or other matrix. Lower therefore signals little free substance. For orientation: clearance means the rate of elimination divided by the concentration. Read a low clearance as a low capacity for elimination. `COc1ccc2ncc(F)c(C[C@H](O)[C@@H]3CC[C@@H](NCc4ccc5c(n4)NC(=O)CO5)CO3)c2n1`: the IC50 in series [1], in series [3], in series [4] and in [5] was 125 nM throughout. Moreover, the MIC came to 0.125 µg/mL (≈ 0.259 µM) in series [2]; 0.5 µg/mL (≈ 1.03 µM) in series [7]; 0.031 µg/mL (≈ 0.0641 µM) in series [8]; 0.004 µg/mL (≈ 0.00827 µM) in series [10]; 0.004 µg/mL (≈ 0.00827 µM) in series [12]. Moreover, in series [6], the logD came out at 2. Also, the results for the Ratio in series [9], in series [11] and in [13] were 16, 100 and 100, respectively. For the same compound, the AUC/dose in [14] was found to be 457 ng·h/mL. For the same compound, the fraction unbound in series [15] was found to be 0.086. The compound also had a fAUC/dose in [16] of 39 µg·h/mL. This compound registered a clearance in series [17] of 37 mL/min/kg. This compound came in with a CL free in [18] of 430 mL/min/kg. Also, in series [19], the Vd was 2.5 L/kg. For the same compound, in series [20], the half-life is 1.3 h.
Consider `COc1ccc2ncc(F)c(CC(N)[C@@H]3CC[C@@H](NCc4ccc5c(n4)NC(=O)CO5)CO3)c2n1` (mixture of isomers), for which the IC50 in series [1] was 30 nM; in [21], 30 nM; in series [25], 125 nM; in series [3], 125 nM; in [4], 30 nM; in series [5], 30 nM. Moreover, the MIC in series [22] turned out to be 0.03 µg/mL; in series [23], 0.25 µg/mL; in series [2] it was 0.25 µg/mL; in series [24], 4 µg/mL; in series [31] it was 0.06 µg/mL; in series [33] it was 0.03 µg/mL. The MIC in series [35] came out at 0.125 µg/mL. The AUC/dose in [26] is 260 ng·h/mL. The fraction unbound in [27] was 0.154. The fAUC/dose in [28] came out at 40 µg·h/mL. Also, in [29], the Vd turned out to be 6 L/kg. In addition, the half-life in [30] is 1.2 h. In addition, the Activity is given as 2 log10CFU in series [32], 1 log10CFU in [34] and 1 log10CFU in [37]. Besides, in series [36], the outcome was inactive.
